Screens deposited in PubChem by several laboratories.
Shown are actives, neighbours in structure and some others; about 2.2% of the full set was active somewhere.
NR2E3 ag-1 – NR2E3 (human) agonism; Q9Y5X4; GST-NR2E3/biotin-RetCOR TR-FRET, 1536-well; inhibition of corepressor binding, % at 4.78 µM; hit rate 0.12% among 320,000;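 active = percent inhibition above the cutoff of mean plus 3 SD of all tested compounds, set per screening campaign, cut at about 20% in these data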;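 also: 0% = DMSO wells and 100% = biotin wells as full block of FRET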
Target sequence (Q9Y5X4 whole entry, looked up): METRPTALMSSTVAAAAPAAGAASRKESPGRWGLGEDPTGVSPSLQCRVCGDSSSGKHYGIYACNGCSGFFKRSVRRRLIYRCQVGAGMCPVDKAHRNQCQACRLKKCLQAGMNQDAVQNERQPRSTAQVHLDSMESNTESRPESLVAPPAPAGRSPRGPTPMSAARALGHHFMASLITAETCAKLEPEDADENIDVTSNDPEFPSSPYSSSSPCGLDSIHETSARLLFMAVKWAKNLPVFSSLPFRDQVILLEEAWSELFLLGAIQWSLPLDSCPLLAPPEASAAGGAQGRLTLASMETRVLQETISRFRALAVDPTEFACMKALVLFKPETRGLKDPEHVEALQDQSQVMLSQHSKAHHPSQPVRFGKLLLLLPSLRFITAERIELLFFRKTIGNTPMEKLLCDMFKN
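System: GST-NR2E3 and biotin-RetCOR proteins; probe or stimulus: 7 nM biotin-RetCOR; doses: compound at 4.8 µM, single dose; schedule: Compound–protein incubation for 5 h at 4 °C; detection: time-resolved FRET; read-out: percent inhibition; controls: biotin wells as high control, 0.6% DMSO wells as low control; format: 1536-well plates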
697 NFkB inh – lowers PMA/ionomycin-induced NF-kB signal in 697 B cells. hit rate 0.33% among 330,000. inhibition, % at 4 µM. AID 435022. 697 B-cell NF-kB luciferase reporter, 16 h; in the data active = inhibition above about 35%
miR-122 sensor – inhibitors of miR-122 in Huh7 cells | activation (reporter increase), % at 12.5 µM | Huh7 miR-122 Renilla luciferase sensor, 48 h; neutral wells = 0, positive control = 100 | hit rate 0.3% among 340,000;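 active = mean replicate activation score at least 90 and every replicate individually at or above 90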;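 also: higher luciferase means less miR-122 activity so hits act as miR-122 inhibitors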
FGF22 binding – binders of recombinant human FGF22 by thermal shift | AID 651658 | Q9HCT0 | SYPRO orange fluorescence; percent of sucrose octasulfate shift, DMSO zero | activity (Tm shift, normalised), % at 9.99 µM | hit rate 1.5% among 340,000;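 active = mean Tm shift, scaled 0 neutral to 100 positive control, at about 1.3% or above, every replicate too, limit read from the data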
NR2E3 ag-2 – agonists of human NR2E3 nuclear receptor; CHO-S Gal4-NCOR/VP16-NR2E3 two-hybrid, luciferase; Q9Y5X4; inhibition of corepressor binding, % at 3.98 µM; hit rate 0.35% among 360,000; AID 602229;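 active = inhibition above the mean of all tested compounds plus 3 SD, cut at about 70% in these data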;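 also: 0% = DMSO with NR2E3 transfected cells and 100% = cells lacking NR2E3 construct; higher means lower luciferase signal from less NR2E3 corepressor binding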
Jurkat NFkB inh – inhibitors of the PMA/ionomycin-induced NF-kB reporter in Jurkat cells. PMA/ionomycin-induced NF-kB luciferase reporter, luminescence. inhibition, % at 4 µM. hit rate 0.53% among 330,000; in the data active = inhibition above about 50%
Jurkat NFkB conf – inhibitors of the PMA/ionomycin-induced NF-kB reporter in Jurkat cells, retest | AID 435020 | Jurkat NF-kB luciferase, 16 h | inhibition, % at 4 µM | hit rate 27% among 2,700 | shares compounds with Jurkat NFkB inh;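 active = inhibition reaching about 45% at 4 µM in either replicate, limit read from the data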;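 also: plate controls were PMA/ionomycin stimulated DMSO wells for no effect and unstimulated DMSO wells for full effect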
697 NFkB conf – inhibitors of the PMA/ionomycin-induced NF-kB reporter in 697 B cells, retest; hit rate 35% among 2,000; 697 B-cell NF-kB luciferase, 16 h; shares compounds with 697 NFkB inh; inhibition, % at 4 µM; AID 449746; in the data active = inhibition mostly above about 28%, no sharp cut-off; inactive = mostly below about 22%
* marks the source's active call; other numbers are inactive results; . = no result shown; [ ] = another dose, or the depositor's remark.

SMILES | NR2E3 ag-1 | 697 NFkB inh | miR-122 sensor | FGF22 binding | NR2E3 ag-2 | Jurkat NFkB inh | Jurkat NFkB conf | 697 NFkB conf
C[C@H]1CN([C@@H](C)CO)C(=O)c2cc(C#Cc3ccccc3F)cnc2O[C@@H]1CN(C)C(=O)C1CCC1 | . | . | -8[16.7 µM] | 0 | . | . | . | .
CSc1ccc(/C=N/NC(=O)c2sccc2C)cc1 | -3 | -187 | -5 | 0 | -139 | -159 | -93 | .
Cc1ccnc(NC(=O)c2sc3ccccc3c2Cl)c1 | 1 | -401 | . | . | -159 | -153 | -88 | -287
O=S(=O)(NCc1cn2ccsc2n1)c1cccs1 | 0 | 6 | . | . | -6 | 12 | . | .
CCCCNc1c(-c2ccc(SC3CCCCC3)cc2)nc2ccccn12 | 6 | -37 | 7 | 0 | -44 | -178 | -100 | .
c1csc(-c2nc(-c3ccc(-c4ccon4)s3)no2)c1 | -6 | -268 | . | 0 | -71 | -141 | . | -277
CCN(C(=O)CSc1nnc(Nc2cccc(C)c2C)s1)C1CCS(=O)(=O)C1 (stereo not given) | 0 | 4 | 1 | 0 | 9 | 5 | . | .
CC(=O)Nc1ccc(NC(=O)C(=O)NCC(c2ccco2)N2CCc3ccccc32)cc1 (stereo not given) | 0 | -15 | . | 0 | 20 | -13 | . | .
O=C(C1CCCC1)N1[C@@H](CO)[C@@H]2c3ccccc3NC[C@@H]21 | . | . | 0[16.7 µM] | . | . | . | . | .
O=C(Nc1ncccc1O)c1ccc(S(=O)(=O)Nc2ccccc2)cc1 | -3 | -402 | . | 0 | -42 | 12 | . | -359
Cc1cc(-c2ccc3c(c2)COc2c4ccccc4nn2-3)on1 | 5 | -178 | -4 | . | -107 | -179 | -72 | .
CCOc1ccc(-c2cc(CCCC(=O)Nc3cccc(OC)c3)no2)cc1 | 2 | 48* | . | 0 | -28 | 56* | 61* | 48*
COc1cc(NC(C)CCCN)c2ncccc2c1 (stereo not given) | 0 | 44* | 2 | -1 | -8 | 65* | 36 | 38*
O=C(Nc1ccc(-c2nc3ccccc3s2)c(O)c1)C1=COCCO1 | -2 | -335 | . | . | -57 | -242 | -72 | -134
C/C(=N\Nc1ccc(C(=O)O)cc1)c1ccc(Br)cc1 | 0 | -345 | 11 | 0 | -161 | -56 | . | -301
COCC#Cc1cnc2c(c1)C(=O)N([C@H](C)CO)C[C@H](C)[C@H](CN(C)C(=O)c1ccc(F)cc1)O2 | . | . | -4[16.7 µM] | 0 | . | . | . | .
CC1CCN(CC(=O)Nc2cc(C(F)(F)F)ccc2Cl)CC1 | 1 | -16 | -7 | 0 | 11 | 2 | . | .
C[C@H]1CN([C@@H](C)CO)C(=O)c2cc(NC(=O)Nc3ccc(C(F)(F)F)cc3)ccc2O[C@H]1CN(C)Cc1ccc(-c2ccccc2)cc1 | . | . | -12[16.7 µM] | 1 | . | . | . | .
COc1ccc(Cn2c(C3CC3)nc3ccc(NC(=O)C4CC4)cc3c2=O)cc1 | 3 | -290 | -10 | . | -112 | -161 | -109 | -257
N/C(=N\OC(=O)c1ccc(Cl)cc1Cl)c1ccccc1 | 1 | -292 | . | . | -65 | -195 | -70 | -436
COc1ccc(C2=NOC(C(=O)NCc3cccs3)C2)cc1 (stereo not given) | 2 | -38 | 7 | . | -215 | 44 | . | .
C/C=C/c1ccc2c(c1)O[C@H](CN(C)C(=O)Cc1ccccc1)[C@@H](C)CN([C@H](C)CO)S2(=O)=O | . | . | 11[16.7 µM] | 0 | . | . | . | .
CC1CCN(S(=O)(=O)c2ccc3c(c2)C(=NO)c2cc(S(=O)(=O)N4CCC(C)CC4)ccc2-3)CC1 | 0 | 97* | 0 | . | -9 | 96* | 17 | 93*
CCC1Sc2ccc(S(=O)(=O)CCC(=O)Nc3ccc(C(=O)OC)cc3)cc2NC1=O (stereo not given) | 1 | 7 | -9 | 0 | -9 | 6 | . | .
CCOC(=O)C1(Cc2ccc(Cl)cc2)CCN(C(=O)c2sc(C)nc2C)CC1 | 0 | -34 | . | 0 | 14 | 7 | . | .
Cc1cccc(/C(N)=N/OC(=O)c2ccc(Cl)cc2Cl)c1 | -1 | -358 | . | 0 | -31 | -202 | -53 | -277
O=C(COC(=O)c1cccc(OC(F)F)c1)Nc1cccc(S(=O)(=O)N2CCCC2)c1 | . | 1 | -7 | 0 | -16 | 63* | 11 | .
